In the library only some 1.5% were active in any assay of this set; here they are far more common.
TPT1 inhibitor – C. albicans TPT1 enzyme inhibition; recombinant caTPT1, FP RNA substrate dephosphorylation; inhibition, % at 5 µM; 0.81% of 300,000 active; AID 1962;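 active = inhibition above the mean of all tested compounds plus 3 SD, set per screening campaign, cut at about 24% in these data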;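 also: plate controls were DMSO alone for no effect and ferristatin control at 100 nM for full effect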
CSN deneddyl inh – blocks human CSN-mediated cullin deneddylation. Q92905. Purified CSN, SCF-Nedd8-OG deneddylation, fluorescence polarization. inhibition, % at 12.5 µM. 0.38% of 360,000 active. AID 651999;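 active = pattern-corrected inhibition above about 35%, with an unprinted fluorescence ratio check between 0.5 and 1.5, limit read from the data, passing the limit was not always enough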;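 also: 0% = enzyme with substrate and 100% = substrate without enzyme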
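test system = HEK293T-derived human Csn5 enzyme | amount = 0.24 nM Csn5 enzyme, final concentration | medium = Tris/NaCl/DTT buffer, pH 7.5 | schedule = 90 min reaction at room temperature | signal = FP | evaluation = inhibition of Csn5 cleavage, % | compound dosing = single dose of 12.5 µM compound with 0.25% DMSO | probe or stimulus = 10 nM SCFSkp2-Nedd8OG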
Rpn11 block – blocks the human proteasome subunit Rpn11; O00487; human 26S proteasome, Ub4-pepOG fluorescence polarization; 20S core pre-blocked with epoxomicin; inhibition, % at 20 µM; 0.59% of 360,000 active;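 active = inhibition at 20 µM, scaled to each plate's controls, above about 33%, limit read from the data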
HNF4A DNA FP – change in binding of human HNF4 alpha to DNA. P41235. HNF4a-FITC DNA binding, fluorescence polarization, 1 h. activity change, % at 10 µM. 0.3% of 360,000 active. AID 1224865; in the data active = activity change above about 30%, passing the limit was not always enough
Rpn11 inh conf – confirmation of human proteasome Rpn11 inhibitors | shares compounds with Rpn11 block | purified human 26S proteasome, Ub4-pepOG fluorescence polarization; proteasome pretreated with epoxomicin | inhibition, % at 20 µM | 29% of 1,900 active | AID 602318
MMP-2 counter – blocks human MMP-2, flagging nonselective RPN11 hits; shares compounds with Rpn11 block; recombinant MMP-2, FRET peptide cleavage fluorescence; 4% of 1,900 active; inhibition, % at 20 µM;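 also: human MMP-2 activated beforehand with APMA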
Target sequence (P08253 whole entry, looked up): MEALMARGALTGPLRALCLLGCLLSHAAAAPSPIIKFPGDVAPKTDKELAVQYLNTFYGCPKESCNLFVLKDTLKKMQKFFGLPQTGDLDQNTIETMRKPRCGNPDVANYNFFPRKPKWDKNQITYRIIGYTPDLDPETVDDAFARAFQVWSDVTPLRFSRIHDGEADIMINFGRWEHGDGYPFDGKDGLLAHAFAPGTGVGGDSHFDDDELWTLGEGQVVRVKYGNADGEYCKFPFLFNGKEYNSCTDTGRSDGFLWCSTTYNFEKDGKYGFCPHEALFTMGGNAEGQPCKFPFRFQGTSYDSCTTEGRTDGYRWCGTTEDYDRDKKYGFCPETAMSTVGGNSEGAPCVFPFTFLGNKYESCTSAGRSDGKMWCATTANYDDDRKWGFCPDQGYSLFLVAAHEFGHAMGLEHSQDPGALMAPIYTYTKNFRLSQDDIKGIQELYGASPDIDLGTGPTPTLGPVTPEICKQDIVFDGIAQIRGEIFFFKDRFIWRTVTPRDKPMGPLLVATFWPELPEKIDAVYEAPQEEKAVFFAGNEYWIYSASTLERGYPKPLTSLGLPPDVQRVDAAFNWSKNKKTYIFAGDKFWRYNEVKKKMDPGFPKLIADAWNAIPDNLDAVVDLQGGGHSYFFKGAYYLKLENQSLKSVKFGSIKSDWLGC
Thrombin FP – blocks bovine thrombin, flagging nonselective RPN11 hits; AID 602333; inhibition, % at 20 µM; 13% of 1,900 active; bovine thrombin cleavage of Ub4-pepOG, fluorescence polarization; shares compounds with Rpn11 block;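 active = mean inhibition at least 40% at 20 µM, or signal 3 deviations below plate average, so some actives read negative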;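 also: plate controls were thrombin with DMSO for no effect and buffer wells lacking thrombin for full effect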
* marks the source's active call; other numbers are inactive results; x = not tested or not shown. Rule as the data show it, unless noted: active = inhibition above about 40%; inactive = the rest.

SMILES | TPT1 inhibitor | CSN deneddyl inh | Rpn11 block | HNF4A DNA FP | Rpn11 inh conf | MMP-2 counter | Thrombin FP
O=S(=O)(Nc1nc2ccccc2nc1Nc1ccc2c(c1)OCO2)c1ccc(F)cc1 | -2 | 15 | 38* | 12 | 14 | 6 | -17
NC1=NC(c2ccccc2C(F)(F)F)N(c2ccc(F)c(Cl)c2)C(N)=N1 (centres undefined) | 4 | -6 | 12 | 0 | x | x | x
O=C(Nc1cccc(S(=O)(=O)NC2=NCCCCC2)c1)c1ccc(Cl)cc1 | x | -5 | -3 | 1 | x | x | x
CC(C)(C)OC(=O)C[C@H]1C/C=C\C[C@@H](CC(=O)N(CCO)Cc2ccccc2)C(=O)N2CCC[C@H]2COC1=O | x | 8 | 4 | 0 | x | x | x
O=C(Nc1ccccc1N1CCCCC1)c1ccc(-c2cccc(Cl)c2)o1 | 0 | 0 | 8 | 3 | x | x | x
O=C(CC[C@H]1O[C@@H](n2cnc3c(NC(=O)c4ccccc4)ncnc32)[C@H](O)[C@@H]1O)NCc1ccc2c(c1)OCO2 | x | 4 | -3 | 1 | x | x | x
NC(=O)N/N=C/c1sc(N2CCCCC2)nc1-c1cccs1 | 1 | 10 | 56* | 21 | 4 | -11 | -1
O=C(CC1OC(=O)c2ccccc21)Nc1cc(Cl)ccc1N1CCCC1 (centres undefined) | 4 | 16 | 65* | 6 | 62* | -7 | -13
COCCNC(=O)c1c(N)n(CCCn2ccnc2)c2nc3ccccc3nc12 | -2 | 0 | 40* | 3 | -18 | -17 | -15
Cc1cc(C=O)c(C)n1-c1cccc(C(=O)O)c1 | 0 | 9 | -14 | -9 | x | x | x
CN1/C(=C/c2cccc[n+]2CCO)Sc2ccccc21 | 2 | -2 | 5 | 5 | x | x | x
Cc1nn(C2CCS(=O)(=O)C2)c2nc(C3CC3)cc(C(=O)Nc3ccc(C(N)=O)cc3)c12 (centres undefined) | x | 1 | -3 | 0 | x | x | x
Cc1ccc(-n2nnc3c(=O)n(CC(=O)NCc4ccccc4)cnc32)cc1 | -2 | 11 | 43* | 5 | 49* | 26 | -19
Clc1ccc(OCc2nn3c(-c4ccco4)nnc3s2)c(Cl)c1 | 0 | 19 | 90* | -14 | 27 | 6 | 7
CN1CCN(c2ccc(-c3cc(NC=O)c4ncc(-c5ccc(F)c(Cl)c5)n4c3)cc2)CC1 | x | 18 | 48* | 18 | 27 | -8 | 14
CS(=O)(=O)Nc1ccc(C(=O)NCCSc2ccc(Cl)cc2)cc1 | -2 | -1 | 0 | -1 | x | x | x
COc1ccc(NC(=O)c2nc(S(=O)(=O)Cc3cccc(C)c3)ncc2Cl)c(OC)c1 | 4 | 3 | 41* | 5 | 27 | -35 | -9
O=C(CN(C1CCCCC1)S(=O)(=O)c1ccccc1)N1CCCC1 | 0 | 1 | 37* | 14 | -2 | -4 | -8
CN1/C(=C\C(=O)COC(=O)c2ccco2)C(C)(C)c2ccccc21 | 5 | 2 | 12 | 3 | x | x | x
CC(=O)N1CCC(C(=O)NCCOc2ccc(C)cc2)CC1 | -5 | 4 | 2 | 1 | x | x | x
CCN1C[C@@H]2[C@@H]3C(=O)N(C)C(=O)[C@@H]3[C@](Cc3ccccc3)(C1=O)N2C(=O)c1ccc(Br)cc1 | x | 0 | -1 | -3 | x | x | x
O=C1c2cc(O)cc(O)c2C(=O)c2c1cc(O)c([C@@H](CO)CCO)c2O | 17 | 30 | 7 | 19 | x | x | x
O=S(=O)(c1ccc(Cl)cc1)N1CCCc2ccccc21 | 0 | -1 | -5 | 3 | x | x | x
O=C(CSc1nc(=O)[nH]c2c1CCCC2)Nc1cc(C(F)(F)F)cc(C(F)(F)F)c1 | 0 | -2 | 2 | -4 | x | x | x
CC(Nc1ccc(Cl)cc1)c1cc(Cl)ccc1O (centres undefined) | -4 | -3 | 0 | 10 | x | x | x
Cc1ccc(CSCC(=O)N/N=C/c2ccc(OCC(=O)Nc3ccc(C)cc3)cc2)cc1 | 8 | 12 | 102* | 1 | 80* | 19 | 12
COc1ccc(NC(=O)CCn2c(=S)[nH]c3ccccc3c2=O)cc1Cl | x | 15 | 129* | 42* | 63* | 34 | -12
Clc1cccc(Sc2ccc(-c3ccccn3)s2)c1 | -1 | 0 | 67* | -38 | -12 | -4 | -16
Cn1nc(C(C)(C)C)cc1C(=O)NCc1ccc2c(c1)OCO2 | -3 | 2 | 6 | 0 | x | x | x

Screening data from PubChem BioAssay.
